Calls of active or inactive are those of the source. The calls are words filed in the database; no cut-off is given here.
Columns and labels:
[1] = Mean residence time (last) in BALB/c mouse lung at 100 mg/kg administered via oral gavage by LC-MS analysis; assay type: ADME, organism-based
How it was run: (§1)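 Female BALB/c mice (20 g), single oral gavage dose of 100 mg/kg. Cardiac blood and lungs taken at 0, 0.25, 0.5, 1, 2, 4, 8 and 24 h (n = 3 per time point). Plasma separated by centrifugation; lungs bead-beaten in water and supernatant recovered. Drug quantified by LC-MS/MS against an indole-2-carboxamide internal standard. Parameters derived by noncompartmental analysis.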

[2] = AUMClast in BALB/c mouse plasma at 100 mg/kg administered via oral gavage after 0.25 to 24 hrs by LC-MS analysis; assay type: ADME, organism-based; settings: in vivo; how it was run: as §1
[3] = biological target: T1, Aryl hydrocarbon receptor (Homo sapiens, UniProt P35869); assay: Transactivation of AhR (unknown origin) assessed as upregulation of CYP1A2 at 3 to 8 microg/ml; assay type: ADME
T1 sequence (P35869 whole entry): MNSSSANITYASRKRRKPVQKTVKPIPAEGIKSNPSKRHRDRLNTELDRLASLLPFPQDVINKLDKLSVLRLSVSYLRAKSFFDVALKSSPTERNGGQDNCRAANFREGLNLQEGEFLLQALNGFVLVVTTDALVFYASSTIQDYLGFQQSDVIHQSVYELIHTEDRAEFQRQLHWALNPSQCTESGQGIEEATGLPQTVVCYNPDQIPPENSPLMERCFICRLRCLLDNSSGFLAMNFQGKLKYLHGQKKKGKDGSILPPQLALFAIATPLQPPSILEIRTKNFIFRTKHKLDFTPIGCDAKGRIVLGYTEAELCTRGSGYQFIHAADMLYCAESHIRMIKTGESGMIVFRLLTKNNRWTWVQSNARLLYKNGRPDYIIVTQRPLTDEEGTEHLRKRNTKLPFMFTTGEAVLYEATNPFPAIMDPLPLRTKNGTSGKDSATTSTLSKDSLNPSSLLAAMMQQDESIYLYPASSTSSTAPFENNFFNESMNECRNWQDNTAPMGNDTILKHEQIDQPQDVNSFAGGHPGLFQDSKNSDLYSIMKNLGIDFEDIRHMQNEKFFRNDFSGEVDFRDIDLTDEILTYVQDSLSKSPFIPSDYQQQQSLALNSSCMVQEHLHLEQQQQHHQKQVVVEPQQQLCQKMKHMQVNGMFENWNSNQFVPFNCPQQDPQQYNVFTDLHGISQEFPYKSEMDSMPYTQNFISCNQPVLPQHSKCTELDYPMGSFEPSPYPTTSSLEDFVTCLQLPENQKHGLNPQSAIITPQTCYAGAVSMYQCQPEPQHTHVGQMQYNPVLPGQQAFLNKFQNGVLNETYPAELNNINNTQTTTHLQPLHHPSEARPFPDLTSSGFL
How it was run: (§2)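 Nuclear receptor reporter-gene induction assay, with reporters coupled to PXR, CAR or AhR. Compound was tested at 0.1–1, 3 and 8 μg/mL. Positive controls were rifampin for PXR, CITCO for CAR and 3-methylcholanthrene for AhR.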

[4] = AUClast in BALB/c mouse lung at 100 mg/kg administered via oral gavage after 0.25 to 24 hrs by LC-MS analysis; assay type: ADME, organism-based; settings: in vivo; how it was run: as §1
[5] = Stability in human hepatocytes assessed as compound remaining at 1 uM after 2 hrs; assay type: ADME, cell-based, Hepatocyte; settings: read-out: Stability
How it was run: (§3)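 Hepatocytes from human, mouse, rat or dog incubated with 1 μM starting concentration for 2 h; percent of parent compound remaining.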

[6] = AUMClast in BALB/c mouse lung at 100 mg/kg administered via oral gavage after 0.25 to 24 hrs by LC-MS analysis; assay type: ADME, organism-based; settings: in vivo; how it was run: as §1
Cytochrome P450 3A4 = Cytochrome P450 3A4 (Homo sapiens, UniProt P08684); assay: Inhibition of CYP3A4 (unknown origin); assay type: ADME
[7] = Tmax in BALB/c mouse plasma at 100 mg/kg administered via oral gavage after 0.25 to 24 hrs by LC-MS analysis; assay type: ADME, organism-based
How it was run: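 Female BALB/c mice (20 g) got a single 100 mg/kg oral gavage dose. Three animals were sacrificed per time point at 0, 0.25, 0.5, 1, 2, 4, 8 and 24 h. Cardiac blood was spun at 12 000g, 4 °C for plasma. Lungs were bead-beaten in water and the supernatant taken. Both matrices were quantified by LC-MS/MS with an indole-2-carboxamide internal standard. Parameters came from noncompartmental analysis.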

[8] = Oral bioavailability in BALB/c mouse at 100 mg/kg administered for 30 to 120 mins followed by Mycobacterium tuberculosis H37Rv addition to compound treated serum incubated for 7 days by alamar blue reagent based serum inhibition titration assay; assay type: ADME, organism-based; settings: in vivo
How it was run: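 Six-week-old female BALB/c mice (20 g) given one oral dose as suspension in 0.5% CMC in water; isoniazid 10 mg/kg as positive control, vehicle as negative. Serum collected at 30, 60 and 120 min, pooled from three mice per time point, 2-fold serially diluted. 10^4 CFU H37Rv added per well, 7 days at 37 °C. alamarBlue added for 16−18 h, fluorescence read at Ex544/Em590 and plotted against serum titration.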

[9] = AUClast in BALB/c mouse plasma at 100 mg/kg administered via oral gavage after 0.25 to 24 hrs by LC-MS analysis; assay type: ADME, organism-based; parameters: dose 100 mg/kg, time 0.25-24 hr, route oral; how it was run: as §1
[10] = Stability in dog hepatocytes assessed as compound remaining at 1 uM after 2 hrs; assay type: ADME, cell-based, Canis lupus familiaris, Hepatocyte; settings: read-out: Stability; how it was run: as §3
[11] = tested on: Mycobacterium tuberculosis; assay: Antimycobacterial activity against Mycobacterium tuberculosis H37Rv assessed as growth inhibition at 0.5 times MIC after 7 to 14 days in presence of 0.0313 times MIC of rifampin by alamar blue assay based Bliss synergy model analysis; assay type: functional
How it was run: (§4)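 Checkerboard of 2-fold dilutions, 4.0 to 0.0313 × MIC of each drug combined with rifampin. M. tuberculosis H37Rv at 1 × 10^4 CFU per well in 200 μL. Single-drug, blank and full-growth controls included. alamarBlue read-out, percent inhibition calculated. Bliss independence applied to wells below 1 × MIC; Δfaxy > 0 taken as synergy, < 0 as antagonism.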

[12] = tested on: Mycobacterium tuberculosis; assay: Antimycobacterial activity against Mycobacterium tuberculosis H37Rv assessed as growth inhibition at 0.25 times MIC after 7 to 14 days in presence of 0.25 times MIC of rifampin by alamar blue assay based by Bliss synergy model analysis; assay type: functional; how it was run: as §4
[13] = tested on: Mycobacterium tuberculosis; assay: Antimycobacterial activity against Mycobacterium tuberculosis H37Rv infected in BALB/c mouse model assessed as bacterial growth inhibition in lungs at 100 mg/kg administered daily via oral gavage for 5 days per week measured after 28 days post dosage co-treated with 10 mg/kg of rifampin by Bliss synergy model based analysis; assay type: functional, organism-based
How it was run: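 Female BALB/c mice, 4-6 weeks old, aerosol-infected with H37Rv, day 1 implantation 3.4-log CFU per lung. Treatment from day 14: 100 mg/kg plus rifampin 10 mg/kg by oral gavage, doses at least 1 h apart, daily 5 days/week. Single-drug arms and untreated infected controls included, four mice per group. Lung CFU counted at day 28 of treatment on 7H11 selective agar.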

[14] = biological target: T1, Aryl hydrocarbon receptor; assay: Transactivation of AhR (unknown origin) assessed as upregulation of CYP1A2 at 0.1 to 1 microg/ml; assay type: ADME; how it was run: as §2
Vero = assay: Cytotoxicity against african green monkey Vero cells; assay type: cell-based; settings: Chlorocebus sabaeus
[15] = Mutagenicity in Salmonella typhimurium TA98 assessed as increase in ratio of revertant colonies at 500 microg/plate in presence of S9 liver fraction relative to control; assay type: toxicity, subcellular; settings: salmonella enterica subsp. enterica serovar typhimurium
How it was run: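 Bacterial reverse mutation test in S. typhimurium TA98 with S9 liver fraction, at 500 and 5000 μg/plate. Revertant colony count expressed as a ratio to the DMSO solvent control; 2-aminoanthracene as positive control.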

Cytochrome P450 3A4, sequence (P08684 whole entry): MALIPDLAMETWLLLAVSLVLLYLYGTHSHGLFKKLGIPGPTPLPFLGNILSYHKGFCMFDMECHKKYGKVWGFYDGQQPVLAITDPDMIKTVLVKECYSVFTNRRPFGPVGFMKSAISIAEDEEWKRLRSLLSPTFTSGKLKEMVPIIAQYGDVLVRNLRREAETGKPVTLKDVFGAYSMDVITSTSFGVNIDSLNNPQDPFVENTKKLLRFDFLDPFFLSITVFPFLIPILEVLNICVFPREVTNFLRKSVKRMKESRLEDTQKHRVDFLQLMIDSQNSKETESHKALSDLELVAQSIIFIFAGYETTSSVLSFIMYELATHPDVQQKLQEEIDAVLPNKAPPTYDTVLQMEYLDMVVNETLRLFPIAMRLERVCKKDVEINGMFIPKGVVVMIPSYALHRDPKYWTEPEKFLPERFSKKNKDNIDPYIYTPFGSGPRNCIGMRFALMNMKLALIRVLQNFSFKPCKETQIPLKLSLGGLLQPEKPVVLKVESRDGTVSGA

Q: For C[C@@H]1[C@H]2C[C@@H](C[C@H]1NC(=O)c1cc3c(F)cc(F)cc3[nH]1)C2(C)C, which MRT last [1] is on record?
A: 8.49 h

Q: And the AUMClast [2]?
A: 137 hr.hr.ug/ml

Q: And the Activity [3]?
A: Active

Q: What about the AUClast [4] of the same compound?
A: 51 µg·h/g

Q: What about the remaining at 2 h, 1 µM [5] of the same compound?
A: 52%

Q: And the AUMClast [6]?
A: 433 hr2.ug/g

Q: What about the “inhibition (INH)” value (Cytochrome P450 3A4) of the same compound?
A: -6.7%

Q: And the Tmax [7]?
A: 4 h

Q: What about the Drug uptake [8] of the same compound?
A: Active

Q: And the AUC(0-t) [9]?
A: 18900 ng·h/mL

Q: And the remaining at 2 h, 1 µM [10]?
A: 18%

Q: What about the “growth inhibition (GI)” value [11] of the same compound?
A: 99.2%

Q: What about the “growth inhibition (GI)” value [12] of the same compound?
A: 99.4%

Q: What about the Activity [13] of the same compound?
A: Active

Q: What about the Activity [14] of the same compound?
A: Not Active

Q: What about the IC50 (Vero) of the same compound?
A: ≥ 192 µM

Q: And the “fold change (FC)” value [15]?
A: 2.5

From ChEMBL document CHEMBL4477209, “Indole-2-carboxamide-based MmpL3 Inhibitors Show Exceptional Antitubercular Activity in an Animal Model of Tuberculosis Infection” (J Med Chem, 2016)
